Assay outcomes as filed in PubChem BioAssay.
Hsp70 act = transcriptional activators of Hsp70 | HeLa Hsp70 promoter luciferase reporter, luminescence; scaled: vehicle 0, proteasome-inhibitor control 100% | activation, % at 10 µM | hit rate 0.04% among 200,000;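 active means activation above the mean across all tested compounds plus 3 SD, cutoff set per campaign, cut at about 5.5% in these data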;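 further: 100% = MG132 at 30 µM as the positive control and 0% = DMSO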
TAG inh = reduces triacylglycerol accumulation in H9c2 cells. Nile Red lipid (TAG) fluorescence; cells loaded with 200 µM oleic acid. inhibition, % at 12.5 µM. hit rate 0.66% among 230,000. AID 651582;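 active means pattern-corrected inhibition of lipid staining of at least 50% with the nuclear-stain viability signal not falling by more than 50%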;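 further: 0% = DMSO wells and 100% = triacsin C control wells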
GAA850 FXN act = activators of GAA850 frataxin (FXN) promoter. activation, % at 6 µM. hit rate 0.56% among 360,000. HEK293 lucGAA850 FXN promoter luciferase reporter, 24 h; percent of 10 µM SAHA response;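 active means activation above the average of all compounds screened plus 3 SD, cutoff fixed separately per campaign, cut at about 7.5% in these data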;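 further: 0% = DMSO wells and 100% = 10 µM SAHA wells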
HIF activator = HIF pathway transcriptional activation; U2OS HRE-luciferase reporter, luminescence; normalized: DMSO 0%, desferrioxamine 100%; activation, % at 7.5 µM (by protocol); hit rate 0.32% among 300,000;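 active means mean activation of at least 10% of the iron chelator positive control signal, with at least half of replicates also reaching 10%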
ABHD5 PLIN5 PPI = ABHD5-PLIN5 protein interaction inhibition. Split G. princeps luciferase complementation, luminescence, 4 h. Q00G26+Q8WTS1. inhibition, % at 4 µM. hit rate 0.78% among 360,000. AID 602281;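 active means inhibition above the mean inhibition across every tested compound plus 3 SD, cut at about 22% in these data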;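 further: 0% = DMSO only wells and the 100% control is not disclosed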
Rad51 HR inh = blocks human Rad51 in homologous recombination; Q06609; hRad51 DNA strand exchange, fluorescence dequenching; AID 1385; inhibition, % at 10 µM; hit rate 0.085% among 200,000;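 active means inhibition above 40% at the single screening dose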;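 further: 0% = DMSO control wells and 100% = blanks with heterologous ssDNA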
Target sequence (Q06609 whole entry, looked up): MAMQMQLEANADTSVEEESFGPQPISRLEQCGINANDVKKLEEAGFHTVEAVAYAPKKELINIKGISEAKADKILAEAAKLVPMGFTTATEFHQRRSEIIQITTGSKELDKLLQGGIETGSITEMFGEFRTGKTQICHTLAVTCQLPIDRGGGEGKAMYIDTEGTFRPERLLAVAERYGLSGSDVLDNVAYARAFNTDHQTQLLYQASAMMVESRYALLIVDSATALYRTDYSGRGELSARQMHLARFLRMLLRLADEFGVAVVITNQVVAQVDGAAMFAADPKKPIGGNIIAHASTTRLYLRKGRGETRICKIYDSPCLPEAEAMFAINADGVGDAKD
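Material: human Rad51–ssDNA filaments; Probe or stimulus: labelled 47-mer dsDNA for strand exchange; Doses: single 10 µM dose; Incubation: 37 °C 15-min filament assembly, 30-min compound preincubation, 15-min exchange; Technique: FRET fluorescence dequenching, excitation 485 nm, emission 520 nm; Measure: Fluorescence-based percent inhibition, control- and blank-normalised; Benchmarks: plate control and blank wells.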
GAA30 FXN cntr = GAA30 FXN promoter activation counter-screen; shares compounds with GAA850 FXN act; HEK293 lucGAA30 FXN promoter luciferase, 24 h; DMSO = 0%, 5 µM ipriflavone = 100%; AID 588350; activation, % at 6 µM; hit rate 66% among 1,900;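 active means mean activation above the mean of solvent-only control wells plus 3 SD, cut at about 22% in these data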;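 further: counterscreen of GAA850 promoter hits where activity marks nonselective or luminescence artifacts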
GAA850 confirm = GAA850 FXN promoter activation confirmation; shares compounds with GAA850 FXN act; HEK293 lucGAA850 FXN promoter luciferase reporter, 24 h; 100% = activation by SAHA; activation, % at 6 µM; hit rate 86% among 1,900;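 active means mean activation above a set limit taken from the primary screen, cut at about 8% in these data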;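 further: 0% = DMSO wells and 100% = 10 µM SAHA wells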
The depositor's hits bear a star. Compounds with a hit are over-represented: about 1.9% of the library has one in this group of screens.

Screening Fc1ccc(-c2cn3cc(C(F)(F)F)cc(Cl)c3n2)cc1 returned Hsp70 act 0, TAG inh -2, GAA850 FXN act 8.8*, HIF activator 1, ABHD5 PLIN5 PPI 7, Rad51 HR inh -2, GAA30 FXN cntr 97* and GAA850 confirm 35*.
COc1ccc(NC(=S)NNc2ccc(C(=O)O)cc2)cc1 was read as GAA850 FXN act 1, HIF activator -34 and ABHD5 PLIN5 PPI -24.
`COc1ccc(Br)cc1/C(C)=N/NC1=NCCN1` gave Hsp70 act 0, TAG inh -14, GAA850 FXN act -3, HIF activator 0, ABHD5 PLIN5 PPI 12 and Rad51 HR inh 16.
Cc1ccc(Cl)cc1N1CCN(C(=O)C2CCN(c3nnc(-n4cccc4)s3)CC2)CC1 was read as Hsp70 act 0, TAG inh 26, GAA850 FXN act 8.2*, HIF activator 0, ABHD5 PLIN5 PPI 4, Rad51 HR inh -6, GAA30 FXN cntr 2 and GAA850 confirm 3.
For COC(=O)c1ccc(COc2ccccc2/C=C(\C#N)C(=O)Nc2ccc(C)cc2)cc1 the results were Hsp70 act 0, GAA850 FXN act 7, HIF activator 3, ABHD5 PLIN5 PPI 1 and Rad51 HR inh 4.
COc1ccc(/C=C/C(=O)c2ccc3c(c2)OCO3)c(OC)c1 was read as Hsp70 act 0, TAG inh 0, GAA850 FXN act 6, HIF activator 1 and ABHD5 PLIN5 PPI 1.
Screening CCOC(=O)N/N=C/c1c(C)nn(-c2ccccc2Cl)c1Cl returned Hsp70 act 0, GAA850 FXN act 8.2*, HIF activator 2, ABHD5 PLIN5 PPI 1, Rad51 HR inh -5, GAA30 FXN cntr 93* and GAA850 confirm 34*.
For CCCC(CC)Sc1nc2c([nH]1)c(=S)n(C)c(=O)n2C (stereo unspecified) the results were TAG inh -7, GAA850 FXN act 15*, ABHD5 PLIN5 PPI 11, GAA30 FXN cntr 17 and GAA850 confirm 14*.
For COc1ccc(-c2nnc(Nc3nc4c(OC)cccc4s3)o2)c(OC)c1 the results were Hsp70 act 0, GAA850 FXN act 9.0*, HIF activator 2, ABHD5 PLIN5 PPI 9, Rad51 HR inh -2, GAA30 FXN cntr 19 and GAA850 confirm 23*.
`CCOc1ccc(Oc2c(/C=N/NC(=O)C3CC3)c(C)nn2-c2ccccc2)cc1` gave Hsp70 act 0, GAA850 FXN act 0, HIF activator 0 and ABHD5 PLIN5 PPI -7.
O=[N+]([O-])c1ccc(COc2cccc3cccnc23)cc1 was read as GAA850 FXN act 4, HIF activator -3 and ABHD5 PLIN5 PPI 3.
Screening CCC(C)(C(=O)NC1CCCC1)N(C(=O)Cc1cccs1)c1c(C)n(C)n(-c2ccccc2)c1=O (stereo unspecified) returned Hsp70 act 0, TAG inh 8, GAA850 FXN act -1, HIF activator 0, ABHD5 PLIN5 PPI -2 and Rad51 HR inh 0.
`CC(C)N(C(=O)[C@H]1C[C@H](CC(=O)NCCN2CCOCC2)C(=O)N2CCc3c([nH]c4cc(CCC(=O)N(C)C)ccc34)[C@]12C)C(C)C` gave TAG inh -3, GAA850 FXN act -1 and ABHD5 PLIN5 PPI -6.
For COc1ccc(/C=N/Nc2cc(C)nc3ccc(OC)cc23)c(OC)c1 the results were GAA850 FXN act -6, HIF activator -5 and ABHD5 PLIN5 PPI 11.
`CCOC(=O)c1c(C)[nH]c(C(=O)OCCOc2ccccc2C)c1C` gave Hsp70 act 0, GAA850 FXN act 9.5*, HIF activator 3, ABHD5 PLIN5 PPI -8, Rad51 HR inh -4, GAA30 FXN cntr 98* and GAA850 confirm 26*.
c1ccc2c(-c3nc(-c4ccncc4)no3)cccc2c1 was read as Hsp70 act 0, GAA850 FXN act 10*, HIF activator 3, ABHD5 PLIN5 PPI -4, Rad51 HR inh 1, GAA30 FXN cntr 101* and GAA850 confirm 32*.
Screening CCOC(=O)C1=C(COC(=O)/C=C/c2ccccc2Cl)NC(=O)NC1C (stereo unspecified) returned TAG inh -18, GAA850 FXN act 8.0*, HIF activator 2, ABHD5 PLIN5 PPI 0, GAA30 FXN cntr 49* and GAA850 confirm 19*.
Screening CCN1CCN(c2cc3c(nn2)Oc2ccccc2N3C)CC1 returned Hsp70 act 0, GAA850 FXN act 8.4*, HIF activator 3, ABHD5 PLIN5 PPI 7, GAA30 FXN cntr 140* and GAA850 confirm 42*.
Screening CN1C(=O)/C(=C2\SC(N3CCCCCC3)=NC2=O)c2ccccc21 returned Hsp70 act 0, GAA850 FXN act 7, HIF activator 3, ABHD5 PLIN5 PPI 2 and Rad51 HR inh -8.
COc1cc(/C=N/Nc2ccnc(=O)[nH]2)ccc1O was read as GAA850 FXN act 7.7*, HIF activator 5, ABHD5 PLIN5 PPI 0, GAA30 FXN cntr 31* and GAA850 confirm 7.
COc1ccc(-c2[nH]c3ccccc3c2SCCNC(=O)c2ccccc2)cc1 was read as Hsp70 act 0, TAG inh 2, GAA850 FXN act 22*, HIF activator 1, ABHD5 PLIN5 PPI 1, GAA30 FXN cntr 2 and GAA850 confirm 5.
Screening Cc1cnc(N=Nc2ccccc2)[nH]1 returned TAG inh 11, GAA850 FXN act 7.7*, ABHD5 PLIN5 PPI 3, GAA30 FXN cntr 101* and GAA850 confirm 28*.
`CCn1cc(C(=O)NCc2ccc(C)cc2)c(=O)c2cc(S(=O)(=O)N(C)C)ccc21` gave GAA850 FXN act 0, HIF activator -20 and ABHD5 PLIN5 PPI -7.
`CCCCC(=O)/C=C/n1c(=S)oc2ccccc21` gave Hsp70 act 0, GAA850 FXN act 8.5*, HIF activator 5, ABHD5 PLIN5 PPI 16, Rad51 HR inh -6, GAA30 FXN cntr -20 and GAA850 confirm 23*.
COc1ccccc1N1C(=O)c2cccc3cccc(c23)C1=O was read as GAA850 FXN act 2, HIF activator 0 and ABHD5 PLIN5 PPI 0.
For Cc1sc(NC(=O)c2ccccc2)c(C#N)c1-c1ccccc1 the results were Hsp70 act 0, GAA850 FXN act 11*, HIF activator 3, ABHD5 PLIN5 PPI 0, Rad51 HR inh -3, GAA30 FXN cntr 111* and GAA850 confirm 38*.
CC(Cc1ccccc1)Nc1ncnc2c1ncn2C1OC(CO)C(O)C1O (stereo unspecified) was read as TAG inh 11, GAA850 FXN act 8.7*, HIF activator 0, ABHD5 PLIN5 PPI 7, Rad51 HR inh -5, GAA30 FXN cntr 55* and GAA850 confirm 25*.
